Holding throughout (type): functional, cell-based
What all share (settings): CV-1

Experiment [1] concerns the target T1, Peroxisome proliferator-activated receptor alpha (Mus musculus) (UniProt P23204).
T1 sequence (whole entry): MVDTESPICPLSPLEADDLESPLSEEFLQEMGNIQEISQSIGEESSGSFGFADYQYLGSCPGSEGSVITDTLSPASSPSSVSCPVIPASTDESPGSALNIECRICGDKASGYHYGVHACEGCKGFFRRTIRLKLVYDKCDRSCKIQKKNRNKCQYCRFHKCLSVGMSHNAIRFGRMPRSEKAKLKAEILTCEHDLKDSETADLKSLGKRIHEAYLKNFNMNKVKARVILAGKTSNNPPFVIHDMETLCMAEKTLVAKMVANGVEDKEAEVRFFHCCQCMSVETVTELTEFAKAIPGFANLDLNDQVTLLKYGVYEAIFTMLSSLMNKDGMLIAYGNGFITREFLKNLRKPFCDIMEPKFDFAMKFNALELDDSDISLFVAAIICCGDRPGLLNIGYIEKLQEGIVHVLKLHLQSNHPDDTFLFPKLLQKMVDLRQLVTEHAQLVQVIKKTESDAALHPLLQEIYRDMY
In words: Agonist activity at mouse PPARalpha expressed in CV1 cells co-expressing tk-PPRE-luciferase vector assessed as transient transactivation at 20 uM after 24 hrs by luciferase reporter gene assay relative to GW0746. An outline of the steps:
(§1)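 CV-1 cells seeded at 1.5 × 10⁵ cells/well in DMEM with 10% FBS. Transient transfection for 6 h with PPAR expression vector, tk-PPRE-luciferase reporter and β-galactosidase plasmid, then 24 h of compound exposure. Luciferase read in cell lysates. β-gal read as absorbance at 410 nm. Activity expressed as luciferase/β-gal. Not active means below 10% transactivation at 20 µM. At least three separate experiments.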

Experiment [2] has as its target T2, Peroxisome proliferator-activated receptor gamma (Mus musculus) (UniProt P37238).
T2 sequence (whole entry): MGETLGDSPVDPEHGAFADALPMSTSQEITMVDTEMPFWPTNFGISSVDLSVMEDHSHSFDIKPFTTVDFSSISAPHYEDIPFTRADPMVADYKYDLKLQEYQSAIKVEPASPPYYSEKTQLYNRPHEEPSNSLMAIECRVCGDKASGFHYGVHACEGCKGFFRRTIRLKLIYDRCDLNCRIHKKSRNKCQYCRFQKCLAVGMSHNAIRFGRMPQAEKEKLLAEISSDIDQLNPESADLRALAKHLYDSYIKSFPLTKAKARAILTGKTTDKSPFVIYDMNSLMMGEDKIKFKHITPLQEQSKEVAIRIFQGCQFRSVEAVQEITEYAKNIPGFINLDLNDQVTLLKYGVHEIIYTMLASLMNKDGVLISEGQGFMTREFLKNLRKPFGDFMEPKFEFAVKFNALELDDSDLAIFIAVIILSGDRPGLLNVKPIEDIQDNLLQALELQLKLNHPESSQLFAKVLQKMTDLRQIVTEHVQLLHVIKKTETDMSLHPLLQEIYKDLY
In words: Agonist activity at mouse PPARgamma expressed in CV1 cells co-expressing tk-PPRE-luciferase vector assessed as transient transactivation at 20 uM after 24 hrs by luciferase reporter gene transactivation assay relative to rosiglitazone. An outline of the steps: as §1

In experiment [3] the target is T3, Peroxisome proliferator-activated receptor delta (Mus musculus) (UniProt P35396).
T3 sequence (whole entry): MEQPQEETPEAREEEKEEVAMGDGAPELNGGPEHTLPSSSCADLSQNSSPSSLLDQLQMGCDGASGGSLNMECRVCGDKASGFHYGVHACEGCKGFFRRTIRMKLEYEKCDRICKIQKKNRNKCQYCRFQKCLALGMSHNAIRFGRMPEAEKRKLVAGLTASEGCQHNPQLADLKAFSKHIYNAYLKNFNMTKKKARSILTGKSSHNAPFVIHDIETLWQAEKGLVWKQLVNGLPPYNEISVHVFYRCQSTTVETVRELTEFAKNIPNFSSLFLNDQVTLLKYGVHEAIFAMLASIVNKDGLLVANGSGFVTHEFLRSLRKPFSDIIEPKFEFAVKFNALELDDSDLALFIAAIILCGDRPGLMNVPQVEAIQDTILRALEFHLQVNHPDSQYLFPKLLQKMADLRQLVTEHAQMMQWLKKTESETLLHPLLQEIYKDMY
Description: Agonist activity at mouse PPARdelta expressed in CV1 cells co-expressing tk-PPRE-luciferase vector assessed as transient transactivation at 20 uM after 24 hrs by luciferase reporter gene transactivation assay relative to GW0742. An outline of the steps: as §1

Active and inactive are the calls of the source.

On to `COC(=O)Cc1c[nH]c2ccc(OCCCN(C)c3nc4ccccc4o3)cc12`, for which the outcome in experiment [1] and in experiment [3] was inactive. Besides, the Activity in experiment [2] turned out to be 42.1%.
As for `CN(CCOc1ccc2cc(C(=O)O)[nH]c2c1)c1nc2ccccc2o1`, the result in experiment [1], in experiment [2] and in experiment [3] was inactive.
For the compound `CN(CCOc1ccc2[nH]cc(CC(=O)O)c2c1)c1nc2ccccc2o1`, the outcome in experiment [1] and in experiment [3] was inactive. Besides, in experiment [2], the Activity came to 28.1%.
As for `CN(CCCOc1ccc2c(c1)c(CC(=O)O)cn2Cc1ccc(F)cc1)c1nc2ccccc2o1`, the Activity in experiment [1] was 13.3%; in experiment [2] it was 15.8%. Moreover, the outcome in experiment [3] was inactive.
`CCn1cc(CC(=O)O)c2cc(OCCN(C)c3nc4ccccc4o3)ccc21`: the result in experiment [1] was inactive. Further, the Activity in experiment [2] turned out to be 66.7%; in experiment [3], 32.9%.
The matching figures for `COC(=O)Cc1cn(CC(=O)OC)c2ccc(OCCCN(C)c3nc4ccccc4o3)cc12`: “inactive”, 37.1% and “inactive”.
The like results for `CN(CCOc1ccc2cc(C(=O)O)n(C)c2c1)c1nc2ccccc2s1` were, in that order, 13.6%, 29.6% and 27.9%.
The matching figures for `CCn1c(C(=O)O)cc2ccc(OCCN(C)c3nc4ccccc4o3)cc21`: “inactive”, 23.3% and “inactive”.
Turning to `CN(CCOc1ccc2c(c1)c(CC(=O)O)cn2C)c1nc2ccccc2o1`, the values for the Activity in experiment [1] and in experiment [2] were 28% and 58.6%, respectively. The outcome in experiment [3] was inactive.
The like results for `CN(CCCOc1ccc2c(c1)c(CC(=O)O)cn2CC(=O)O)c1nc2ccccc2o1` were, in that order, “inactive”, “inactive” and “inactive”.
The like results for `CN(CCOc1ccc2cc(C(=O)O)n(Cc3ccccc3)c2c1)c1nc2ccccc2o1` were, in that order, 10%, 43.9% and 33.4%.
Take `CN(CCCOc1ccc2[nH]cc(CC(=O)O)c2c1)c1nc2ccccc2o1`: the result in experiment [1] and in experiment [3] was inactive. The Activity in experiment [2] was found to be 18.3%.
Regarding `COC(=O)Cc1cn(C(=O)c2ccc(Cl)cc2)c2ccc(OCCCN(C)c3nc4ccccc4o3)cc12`, the result in experiment [1] was inactive. In addition, the Activity is 28.9% in experiment [2] and 18.3% in experiment [3].
The matching figures for `COC(=O)Cc1cn(Cc2ccc(F)cc2)c2ccc(OCCCN(C)c3nc4ccccc4o3)cc12`: “inactive”, “inactive” and “inactive”.
The matching figures for `CN(CCOc1ccc2cc(C(=O)O)[nH]c2c1)c1nc2ccccc2s1`: “inactive”, “inactive” and 14.6%.
For `CCn1c(C(=O)O)cc2ccc(OCCN(C)c3nc4ccccc4s3)cc21`, the figures for the Activity in experiment [1], in experiment [2] and in experiment [3] were 16.7%, 66.4% and 68.8%, respectively.
As to `CN(CCOc1ccc2cc(C(=O)O)n(C)c2c1)c1nc2ccccc2o1`, the result in experiment [1], in experiment [2] and in experiment [3] was inactive.

Source of the values: ChEMBL document CHEMBL1770086, “Design and synthesis of benzoxazole containing indole analogs as peroxisome proliferator-activated receptor-γ/δ dual agonists” (Bioorg Med Chem Lett, 2011).
